Assay results reported in publication PMC6301001 (Cancer chemotherapy and pharmacology, 2015).
Where “and” joins values, the source holds several entries; their conditions need not be identical. Identical values can stand only once. Entries after “also recorded” stand apart in the source; their conditions may differ. Like-named read-outs stand apart in the source and are kept apart here.

Legend:
[1] = test system: mouse model of DIPG in which the PI3Kinase/Akt pathway is activated; conditions: genetically engineered mouse model of DIPG; cited from earlier work
glioma cell lines = conditions: cited from earlier work
[2] = adult patients with solid tumors, cited from earlier work
[3] = type: in vivo, rhesus monkeys (Macaca mulatta)
Outline: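 Three adult male rhesus monkeys with an implanted fourth-ventricular CSF catheter/reservoir, sedated with ketamine (10 mg/kg IM), then given a single 7 mg/kg oral dose by nasogastric tube. CSF (0.3 ml) sampled at 0–10, 24 and 48 h, then in a repeat study on days 0–64. Total drug by HPLC/MS/MS (LLOQ 0.1 ng/ml). Non-compartmental analysis: observed Cmax; trapezoidal AUC0–inf; t1/2 = 0.693/terminal rate constant; penetration = CSF/plasma AUC0–inf.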

[4] = type: in vivo, rhesus monkeys (Macaca mulatta); conditions: single oral dose 7 mg/kg; for Cl: plasma clearance
Outline: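 Single 7 mg/kg oral dose by nasogastric tube under ketamine sedation to three adult male rhesus monkeys (10.5–14.7 kg) fitted with central venous ports. Blood sampled at 0–10, 24 and 48 h, then on days 0–64; plasma held at –80 °C. Total drug by HPLC/MS/MS after acetonitrile precipitation with miltefosine internal standard; standards 0.001–10 µg/ml; LLOQ 1 ng/ml. Non-compartmental: observed Cmax/Tmax, trapezoidal AUC0–inf, t1/2 = 0.693/k, Cl = dose/AUC0–inf.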

[5] = cited from earlier work
human tumor cell lines = conditions: wide variety of human tumor cell lines; reported range; cited from earlier work
[6] = test system: U251 xenografts injected into the hind limb; conditions: cited from earlier work
[7] = CSF, individual NHP, single oral dose 7 mg/kg, 7 mg/kg

In the case of `CCCCCCCCCCCCCCCCCCOP(=O)([O-])OC1CC[N+](C)(C)CC1` [Perifosine], the “activity in mouse model of pontine glioma” value [1] is given as “absent activity; also recorded: lacked activity; also recorded: no activity was observed”, the “activity in vitro against glioma cell lines” value (glioma cell lines) is given as “demonstrated activity” and the “terminal half-life in humans” value ([2]; 50–350 mg/day orally for 3 weeks) is given as 105 h. The plasma half-lives ([2]; oral dose) was 80 to 116 h, the “time of peak plasma concentrations” value ([2]; oral dose) was 8 to 24 h and the “t 1/2” value ([3]; CSF terminal half-life, individual NHP, single oral dose 7 mg/kg, 7 mg/kg) was 146 h and 277 h and 350 h. The Cmax [3, 7] was 1.85 ng/mL and 4.39 ng/mL and 4.57 ng/mL, the Tmax [3, 7] was 63.6 h and 235.3 h and 235.4 h and the AUC ([3]; CSF, individual NHP, single oral dose 7 mg/kg, T = 0 to infinity, 7 mg/kg) was 1.031 µg·h/mL and 3.44 µg·h/mL and 2.89 µg·h/mL. The “maximum measured CSF concentration” value ([3]; CSF, mean of 3 NHP, single oral dose 7 mg/kg, molar equivalent) was 7.8 nM, the “CSF AUC” value ([3]; CSF, median (range) of 3 NHP, single oral dose 7 mg/kg) was 6358 (2266–7568) nM/h and the “Cmax in the CSF in initial experiments” value ([3]; CSF, oral 7.0 mg/kg, collection up to 48 h, 7 mg/kg) was “had not been reached by 48 h; also recorded: has not been reached by 48 h”. For the same molecule, the “time to maximum CSF concentration” value ([3]; CSF, single oral dose 7 mg/kg, 7 mg/kg) was > 7 days and 7 days, the Kp ([3]; male, rhesus monkey, CSF, po, 7 mg/kg) was 0.0016 and the “AUCCSF:AUCPl (ratio of CSF to plasma exposure)” value ([3]; mean of 3 NHP, single oral dose 7 mg/kg) was “.0016”. For the same molecule, the “time levels were measurable in both plasma and CSF” value ([3]; plasma and CSF, after a single oral dose) was > 2 months, the “CSF concentrations relative to plasma concentrations (fold less)” value ([3]; single oral dose 7 mg/kg) was 1000 fold and the Cl ([4]; individual NHP, 7 mg/kg) was 77.6 mL/h and 36.5 mL/h and 63.3 mL/h. For the same molecule, the Cl ([4]; mean (range) of 3 NHP) was 59.1 mL/h, the “T 1/2” value ([4]; plasma terminal half-life, individual NHP, 7 mg/kg) was 193 h and 170 h and the AUC ([4]; plasma, individual NHP, T = 0 to infinity, 7 mg/kg) was 2139 µg·h/mL and 1137 µg·h/mL. The Cmax ([4]; plasma, individual NHP, sampling to 64 days, 7 mg/kg) was 8800 ng/mL and 5300 ng/mL, the “time plasma concentrations remained >1 µM” value ([4]; plasma) was > 28 days and the “tolerability in early phase clinical trials” value [5] was “relatively well tolerated”. The “single-agent responses in patients” value ([5]; renal cell carcinoma, sarcoma and Waldenstroms macroglobulinemia, Phase I and Phase II) was “single-agent objective responses have been reported”, the IC.50 (human tumor cell lines) was “.09 to 9.2 µg/mL” and the “activity in vivo in mice bearing U251 xenografts” value [6] was “demonstrated activity”.
